Published values collected from several papers.
Protocols differ between the studies behind these lines.
Concentration: 1 µM
CDK5: Cyclin-dependent kinase 5 (CDK5, Homo sapiens, UniProt Q00535)
CDK5 with p35: Cyclin-dependent kinase 5, with p35 (CDK5, Homo sapiens, UniProt Q00535)

`C=CC(=O)N1CCC[C@@H](n2nc(-c3ccc(Oc4ccccc4)cc3)c3c(N)ncnc32)C1` has an inhibition of 10% (CDK5; enzyme activity; inhibitor).
The remaining binding of `CNS(=O)(=O)c1ccc(Nc2ncc(C(F)(F)F)c(N3CCC[C@](C)(O)C3)n2)c(C)c1` is reported as 13% (CDK5; binding; competition with immobilised ligand).
With `CC(C)S(=O)(=O)c1ccc2nccc(Nc3ccc4sc(C5CCCC5)nc4c3)c2c1` the activity vs control was 101% (CDK5 with p35; enzyme activity; inhibitor).
`COc1ccc2oc(-c3ccc4nc(N)oc4c3)c/c(=N\c3ccccc3NC(=O)CCN)c2c1` gave a remaining binding of 107% (CDK5 with p35; binding).
For `C[C@H]1CC[C@H](n2c3cnccc3c3cnc(Nc4ccc5c(n4)CCN(C(=O)CO)C5)nc32)CC1`, the remaining binding was 26% (CDK5; binding; competition with immobilised ligand).
For `Cc1cc(S(=O)(=O)N[C@H]2CC[C@H](CN3CCN(c4ccc(C5CCC(=O)NC5=O)cc4F)CC3)CC2)ccc1Nc1ncc(C(F)(F)F)c(N2CCC[C@](C)(O)C2)n1` (some centres unmarked), the remaining binding was 29% (CDK5; binding; competition with immobilised ligand).
With `C=CC(=O)N1CCC([C@@H]2CCNc3c(C(N)=O)c(-c4ccc(Oc5ccccc5)cc4)nn32)CC1` the inhibition was 7% (CDK5; enzyme activity; inhibitor).
`CN1CCN(C(=O)c2ccc(NC(=O)Nc3ccc(N(C)c4ccnc(Nc5ccc(CS(C)(=O)=O)cc5)n4)cc3)cc2)CC1` has a remaining binding of 91% (CDK5; binding; competition with immobilised ligand).
